From ChEMBL document CHEMBL1629427, “Synthesis and structure-activity relationship of 3-O-acylated (-)-epigallocatechins as 5α-reductase inhibitors” (Eur J Med Chem, 2010)
Activity calls are given as the source filed them. The rule behind the calls is not given here.

Molecular target: not listed separately
Assay: Inhibition of rat liver microsomal Steroid 5-alpha-reductase after 30 mins by scintillation counting
Settings: not given
How it was run: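 Rat liver microsomes containing both type 1 and type 2 5α-reductase. [³H]T and [³H]DHT spots were separated by TLC, cut out and extracted with ethyl acetate, then counted by liquid scintillation.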

SMILES | IC50 [nM]
CCCCCCCCCC(=O)O[C@@H]1Cc2c(O)cc(O)cc2O[C@@H]1c1cc(O)c(O)c(O)c1 | 2940
Cc1ccc(C(=O)O[C@@H]2Cc3c(O)cc(O)cc3O[C@@H]2c2cc(O)c(O)c(O)c2)cc1 | 1320
O=C(O[C@@H]1Cc2c(O)cc(O)cc2O[C@@H]1c1cc(O)c(O)c(O)c1)c1ccc(Cl)cc1 | 1600
CCCCCCCC/C=C\CCCCCCCC(=O)O[C@@H]1Cc2c(O)cc(O)cc2O[C@@H]1c1cc(O)c(O)c(O)c1 | 740
CC(C)=CCC/C(C)=C/C(=O)O[C@@H]1Cc2c(O)cc(O)cc2O[C@@H]1c1cc(O)c(O)c(O)c1 | 2240
CCCCCC/C=C\CCCCCCCC(=O)O[C@@H]1Cc2c(O)cc(O)cc2O[C@@H]1c1cc(O)c(O)c(O)c1 | 480
CC1=C(/C=C/C(C)=C/C=C/C(C)=C/C(=O)O[C@@H]2Cc3c(O)cc(O)cc3O[C@@H]2c2cc(O)c(O)c(O)c2)C(C)(C)CCC1 | 760
CC(C)(C)C1CCC(C(=O)O[C@@H]2Cc3c(O)cc(O)cc3O[C@@H]2c2cc(O)c(O)c(O)c2)CC1 (some centres not stated) | 1190
CCCCCCCCCCCC(=O)O[C@@H]1Cc2c(O)cc(O)cc2O[C@@H]1c1cc(O)c(O)c(O)c1 | 770
CCCCCCCCCCCCCCCCCC(=O)O[C@@H]1Cc2c(O)cc(O)cc2O[C@@H]1c1cc(O)c(O)c(O)c1 | 730
CCCCCCCCCCCCCCCC(=O)O[C@@H]1Cc2c(O)cc(O)cc2O[C@@H]1c1cc(O)c(O)c(O)c1 | 530
CCCCCCC/C=C/C(=O)O[C@@H]1Cc2c(O)cc(O)cc2O[C@@H]1c1cc(O)c(O)c(O)c1 | 2470
CC/C=C\C/C=C\C/C=C\CCCCCCCC(=O)O[C@@H]1Cc2c(O)cc(O)cc2O[C@@H]1c1cc(O)c(O)c(O)c1 | 780
CCCCCCCCCCCCCC(=O)O[C@@H]1Cc2c(O)cc(O)cc2O[C@@H]1c1cc(O)c(O)c(O)c1 | 600
O=C(O[C@@H]1Cc2c(O)cc(O)cc2O[C@@H]1c1cc(O)c(O)c(O)c1)c1cc(O)c(O)c(O)c1 [EPIGALOCATECHIN GALLATE] | 6290

Organism: Rattus norvegicus
Assay: Inhibition of rat liver microsomal Steroid 5-alpha-reductase at 5 uM after 30 mins by scintillation counting
Settings: not given
How it was run: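 Rat liver microsomal 5α-reductase (types 1 and 2) was incubated with 35 nM [³H]testosterone, 1.0 mM NADPH, 1 mM DTT and 40 mM potassium phosphate pH 6.5. Steroids were separated by TLC and the spots extracted with ethyl acetate for scintillation counting. Percent inhibition was taken at a single fixed test concentration.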

SMILES | inhibition [%]
CC(C)=CC(=O)O[C@@H]1Cc2c(O)cc(O)cc2O[C@@H]1c1cc(O)c(O)c(O)c1 | 36
CCCCCCCCCCCCCCCCCCCCCC(=O)O[C@@H]1Cc2c(O)cc(O)cc2O[C@@H]1c1cc(O)c(O)c(O)c1 | 28.3
CCCCCCCCCCCCCCCCCCCC(=O)O[C@@H]1Cc2c(O)cc(O)cc2O[C@@H]1c1cc(O)c(O)c(O)c1 | 47.9
CCCCCCCC(=O)O[C@@H]1Cc2c(O)cc(O)cc2O[C@@H]1c1cc(O)c(O)c(O)c1 | 49.3
CCCCCC(=O)O[C@@H]1Cc2c(O)cc(O)cc2O[C@@H]1c1cc(O)c(O)c(O)c1 | 46
CC(=O)O[C@@H]1Cc2c(O)cc(O)cc2O[C@@H]1c1cc(O)c(O)c(O)c1 | 3
COc1cc(OC)c2c(c1)O[C@H](c1cc(OC)c(OC)c(OC)c1)[C@H](OC(=O)c1cc(OC)c(OC)c(OC)c1)C2 | 8.4
O=C(Nc1ccc(Cl)cc1)O[C@@H]1Cc2c(O)cc(O)cc2O[C@@H]1c1cc(O)c(O)c(O)c1 | 19.1
CC(=O)Oc1cc(OC(C)=O)c2c(c1)O[C@H](c1cc(OC(C)=O)c(OC(C)=O)c(OC(C)=O)c1)[C@H](OC(=O)c1cc(OC(C)=O)c(OC(C)=O)c(OC(C)=O)c1)C2 | 0.5
O=C(Nc1ccc2ccccc2c1)O[C@@H]1Cc2c(O)cc(O)cc2O[C@@H]1c1cc(O)c(O)c(O)c1 | 28.7
C#CCCCC(=O)O[C@@H]1Cc2c(O)cc(O)cc2O[C@@H]1c1cc(O)c(O)c(O)c1 | 48.8
CCCC(=O)O[C@@H]1Cc2c(O)cc(O)cc2O[C@@H]1c1cc(O)c(O)c(O)c1 | 35
C/C=C(\C)C(=O)O[C@@H]1Cc2c(O)cc(O)cc2O[C@@H]1c1cc(O)c(O)c(O)c1 | 29.1
Cc1ccc(NC(=O)O[C@@H]2Cc3c(O)cc(O)cc3O[C@@H]2c2cc(O)c(O)c(O)c2)cc1 | 0.8

System: PC-3
Assay: Anticancer activity against human PC3 cells xenografted in sc dosed SCID mouse assessed as inhibition of tumor growth at 20 mg/kg, ip qd for 14 days
Format: functional
Settings: not given
How it was run: (§1)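 PC-3 xenografts in SCID mice; calipers tracked tumor volume once palpable, and dosing began at an average volume of ~50–100 mm³. Groups of 5 mice received one intraperitoneal dose daily for 14 days, formulated in 15% PEG 400, 5% EtOH and 80% H₂O, alongside a vehicle-only group. Tumor size and body weight were recorded every two days for 28 days; tumor size given as mean ± S.E.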

SMILES | inhibition
O=C(O[C@@H]1Cc2c(O)cc(O)cc2O[C@@H]1c1cc(O)c(O)c(O)c1)c1cc(O)c(O)c(O)c1 [EPIGALOCATECHIN GALLATE] | inactive

Same assay, conditions: PC-3, sc, 336 h, route subcutaneous

SMILES | inhibition in vivo at 20 mg/kg [%]
CCCCCC/C=C\CCCCCCCC(=O)O[C@@H]1Cc2c(O)cc(O)cc2O[C@@H]1c1cc(O)c(O)c(O)c1 | 38

System: PC-3
Assay: Anticancer activity against human PC3 cells xenografted in sc dosed SCID mouse assessed as inhibition of tumor growth at 80 mg/kg, ip qd for 14 days
Format: functional
Settings: PC-3, sc, 336 h
How it was run: as §1

SMILES | inhibition in vivo at 80 mg/kg [%]
O=C(O[C@@H]1Cc2c(O)cc(O)cc2O[C@@H]1c1cc(O)c(O)c(O)c1)c1cc(O)c(O)c(O)c1 [EPIGALOCATECHIN GALLATE] | 32
